# pEC50, pKd: −log10 of the molar value. The source made the active and inactive calls. The calls are words filed in the database; no cut-off is given here.
# Assays:
# Liver [1] = test: Drug uptake in mouse liver at 50 mg/kg, po in 20% Kolliphor measured at 8 hrs post dose; type: ADME, organism-based; design: dose 50 mg/kg, route oral; conditions: in vivo
# Outline: (§1)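 Female Swiss Webster mice, 8 weeks old, given a single 50 mg/kg oral gavage dose in 20% HPβCD or 20% Kolliphor. Tissues taken from three mice at 2 and 8 h post dose. Homogenized by probe sonication in PBS (1:4 w/v), protein precipitated with acetonitrile, and compound measured by LC-MS/MS in μM.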
# Liver [2] = test: Drug uptake in mouse liver at 50 mg/kg, po in 20% HP-beta-CD measured at 8 hrs post dose; type: ADME, organism-based; design: dose 50 mg/kg, route oral; conditions: in vivo; outline: as §1
# [3] = Half life in mouse at 50 mg/kg, po in 20% Kolliphor; type: ADME, organism-based; design: dose 50 mg/kg, route oral; conditions: in vivo
# Outline: (§2)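 Female Swiss Webster mice, 8 weeks old, given one oral gavage dose of 50 mg/kg as a 10 mg/mL preparation in the named vehicle (20% HPβCD suspension or 20% Kolliphor). Plasma sampled at about 0.25, 0.5, 1, 2, 4, 6, 8, 12 and 24 h, n = 3 per time point. Protein precipitated with 5 volumes acetonitrile, filtered, then LC-MS/MS. Values are averages of three mice.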
# [4] = target: Sterol 14-alpha demethylase (Trypanosoma cruzi (strain CL Brener), UniProt Q7Z1V1); test: Binding affinity to Trypanosoma cruzi CYP51 by UV-vis titration method; conditions: read-out: Kd(app)
# Heart [5] = test: Drug uptake in mouse heart at 50 mg/kg, po in 20% HP-beta-CD measured at 8 hrs post dose; type: ADME, organism-based; design: dose 50 mg/kg, route oral; conditions: in vivo; outline: as §1
# Mus musculus [6] = test: Toxicity in mouse assessed as mobility issues at 12.5 to 50 mg/kg, po bid in 20% Kolliphor; type: organism-based; design: dose 12.5-50 mg/kg, route oral; conditions: in vivo
# Outline: (§3)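 Mice in the four-day oral treatment study were given compound bid by gavage in 20% HPβCD or 20% Kolliphor. They were watched for weight loss, mobility problems and changes in appearance throughout dosing.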
# Lung [7] = test: Drug uptake in mouse lung at 50 mg/kg, po in 20% Kolliphor measured at 8 hrs post dose; type: ADME, organism-based; design: dose 50 mg/kg, route oral; conditions: in vivo; outline: as §1
# Liver [8] = test: Half life in mouse liver microsomes; type: ADME
# Trypanosoma cruzi [9] = test: Antitrypanosomal activity against Trypanosoma cruzi Y luc infected in mouse assessed as inhibition of parasitemia at 50 mg/kg, po bid in 20% HP-beta-CD administered for 4 consecutive days starting on day 3 of infection measured on day 7 post infection relative to vehicle-treated control; type: functional, organism-based; design: dose 50 mg/kg
# Outline: (§4)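 Female Swiss Webster mice, 8 weeks old, infected ip with 10^5 T. cruzi Y luc trypomastigotes. Only mice with detectable luminescence on day 3 were treated. Compound given by oral gavage bid for four days, as a suspension in 20% HPβCD or a solution in 20% Kolliphor, five mice per group. Vehicle group and benznidazole 50 mg/kg served as controls. On day 7, mice were injected ip with 150 mg/kg d-luciferin and imaged after 5 min under isoflurane. Percent inhibition calculated against untreated mice; two-tailed paired t test.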
# Mus musculus [10] = test: Toxicity in mouse assessed as change in appearance at 12.5 to 50 mg/kg, po bid in 20% HP-beta-CD; type: organism-based; design: dose 12.5-50 mg/kg, route oral; conditions: in vivo; outline: as §3
# Mus musculus [11] = test: AUClast in mouse at 50 mg/kg, po in 20% HP-beta-CD; type: ADME, organism-based, Plasma; design: time 0 - last, dose 50 mg/kg, route oral; conditions: in vivo; outline: as §2
# Mus musculus [12] = test: Toxicity in mouse assessed as change in appearance at 12.5 to 50 mg/kg, po bid in 20% Kolliphor; type: organism-based; design: dose 12.5-50 mg/kg, route oral; conditions: in vivo; outline: as §3
# Liver microsome [13] = test: Half life in human liver microsomes; type: ADME
# Mus musculus [14] = test: Toxicity in mouse assessed as weight loss at 12.5 to 50 mg/kg, po bid in 20% HP-beta-CD; type: organism-based; design: dose 12.5-50 mg/kg, route oral; conditions: in vivo; outline: as §3
# [15] = Drug uptake in mouse skeletal muscle at 50 mg/kg, po in 20% HP-beta-CD measured at 8 hrs post dose; type: ADME, organism-based, Muscle tissue; design: dose 50 mg/kg, route oral; conditions: in vivo; outline: as §1
# [16] = AUClast in mouse at 50 mg/kg, po in 20% Kolliphor; type: ADME, organism-based; design: time 0 - last, dose 50 mg/kg, route oral; conditions: plasma; outline: as §2
# Cytochrome P450 2D6 = Cytochrome P450 2D6 (Homo sapiens, UniProt P10635); test: Inhibition of CYP2D6 in human liver microsomes at 1 uM; type: ADME
# Trypanosoma cruzi [17] = test: Antitrypanosomal activity against Trypanosoma cruzi Y luc infected in mouse assessed as inhibition of parasitemia at 50 mg/kg, po bid in 20% Kolliphor administered for 4 consecutive days starting on day 3 of infection measured on day 7 post infection relative to vehicle-treated control; type: functional; outline: as §4
# Cytochrome P450 1A2 = target: T1, Cytochrome P450 1A2 (Homo sapiens, UniProt P05177); test: Inhibition of CYP1A2 in human liver microsomes at 1 uM; type: ADME
# T1 sequence (P05177 whole entry): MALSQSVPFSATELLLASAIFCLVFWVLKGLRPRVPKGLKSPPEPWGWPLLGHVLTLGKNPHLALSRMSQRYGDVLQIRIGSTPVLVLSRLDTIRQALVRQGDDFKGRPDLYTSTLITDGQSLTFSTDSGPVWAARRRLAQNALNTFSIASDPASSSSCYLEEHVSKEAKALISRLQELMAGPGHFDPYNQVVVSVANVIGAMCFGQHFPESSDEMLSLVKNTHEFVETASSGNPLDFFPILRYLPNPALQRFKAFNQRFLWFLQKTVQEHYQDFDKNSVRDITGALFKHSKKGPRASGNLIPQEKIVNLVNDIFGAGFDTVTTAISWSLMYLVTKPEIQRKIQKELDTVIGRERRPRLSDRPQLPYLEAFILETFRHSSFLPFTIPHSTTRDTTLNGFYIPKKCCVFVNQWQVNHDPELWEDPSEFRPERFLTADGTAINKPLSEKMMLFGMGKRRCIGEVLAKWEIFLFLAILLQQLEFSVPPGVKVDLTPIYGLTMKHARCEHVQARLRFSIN
# Heart [18] = test: Drug uptake in mouse heart at 50 mg/kg, po in 20% Kolliphor measured at 8 hrs post dose; type: ADME, organism-based; design: dose 50 mg/kg, route oral; conditions: in vivo; outline: as §1
# [19] = Drug uptake in mouse skeletal muscle at 50 mg/kg, po in 20% Kolliphor measured at 8 hrs post dose; type: ADME, organism-based, Muscle tissue; design: dose 50 mg/kg, route oral; conditions: in vivo; outline: as §1
# Cytochrome P450 2C9 = Cytochrome P450 2C9 (Homo sapiens, UniProt P11712); test: Inhibition of CYP2C9 in human liver microsomes at 1 uM; type: ADME
# Trypanosoma cruzi [20] = test: Antitrypanosomal activity against Trypanosoma cruzi Y luc infected in mouse assessed as inhibition of parasitemia at 25 mg/kg, po bid in 20% HP-beta-CD administered for 4 consecutive days starting on day 3 of infection measured on day 7 post infection relative to vehicle-treated control; type: functional, organism-based; design: dose 25 mg/kg; outline: as §4
# Liver microsome [21] = test: Half life in rat liver microsomes; type: ADME
# [22] = Drug uptake in mouse fat at 50 mg/kg, po in 20% HP-beta-CD measured at 8 hrs post dose; type: ADME, organism-based, Adipose tissue; design: dose 50 mg/kg, route oral; conditions: in vivo; outline: as §1
# [23] = Clearance in mouse at 50 mg/kg, po in 20% Kolliphor; type: ADME, organism-based; design: dose 50 mg/kg, route oral; conditions: in vivo; outline: as §2
# Trypanosoma cruzi [24] = test: Antitrypanosomal activity against Trypanosoma cruzi amastigotes infected in mouse C2C12 cells after 72 hrs by DAPI staining method; type: functional, organism-based; conditions: C2C12, 72 h
# [25] = Cmax in mouse at 50 mg/kg, po in 20% Kolliphor; type: ADME, organism-based; design: dose 50 mg/kg, route oral; conditions: in vivo; outline: as §2
# [26] = Drug uptake in mouse fat at 50 mg/kg, po in 20% Kolliphor measured at 8 hrs post dose; type: ADME, organism-based, Adipose tissue; design: dose 50 mg/kg, route oral; conditions: in vivo; outline: as §1
# [27] = Tmax in mouse at 50 mg/kg, po in 20% HP-beta-CD; type: ADME, organism-based; design: dose 50 mg/kg, route oral; conditions: in vivo; outline: as §2
# Cytochrome P450 3A4 = Cytochrome P450 3A4 (Homo sapiens, UniProt P08684); test: Inhibition of CYP3A4 in human liver microsomes at 1 uM; type: ADME
# Mus musculus [28] = test: Toxicity in mouse assessed as weight loss at 12.5 to 50 mg/kg, po bid in 20% Kolliphor; type: organism-based; design: dose 12.5-50 mg/kg, route oral; conditions: in vivo; outline: as §3
# Trypanosoma cruzi [29] = test: Antitrypanosomal activity against Trypanosoma cruzi Y luc infected in mouse assessed as inhibition of parasitemia at 25 mg/kg, po bid in 20% Kolliphor administered for 4 consecutive days starting on day 3 of infection measured on day 7 post infection relative to vehicle-treated control; type: functional; outline: as §4
# [30] = Half life in mouse at 50 mg/kg, po in 20% HP-beta-CD; type: ADME, organism-based; design: dose 50 mg/kg, route oral; conditions: in vivo; outline: as §2
# [31] = Tmax in mouse at 50 mg/kg, po in 20% Kolliphor; type: ADME, organism-based; design: dose 50 mg/kg, route oral; conditions: in vivo; outline: as §2
# Mus musculus [32] = test: Toxicity in mouse assessed as mobility issues at 12.5 to 50 mg/kg, po bid in 20% HP-beta-CD; type: organism-based; design: dose 12.5-50 mg/kg, route oral; conditions: in vivo; outline: as §3
# [33] = Cmax in mouse at 50 mg/kg, po in 20% HP-beta-CD; type: ADME, organism-based; design: dose 50 mg/kg, route oral; conditions: in vivo; outline: as §2
# Intestine [34] = test: Drug uptake in mouse intestine at 50 mg/kg, po in 20% HP-beta-CD measured at 8 hrs post dose; type: ADME, organism-based; design: dose 50 mg/kg, route oral; conditions: in vivo; outline: as §1
# C2C12 = test: Cytotoxicity against mouse C2C12 cells up to 10 uM; type: cell-based
# Outline: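 Mouse C2C12 myoblasts infected with T. cruzi CA-I/72, then exposed at 24 h postinfection to compound at 10 μM down to 5 pM in 5-fold steps for 72 h at 37 °C. Cells fixed in paraformaldehyde, stained with DAPI and scored by automated imaging. Triplicate wells; uninfected and infected untreated wells as controls.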
# Intestine [35] = test: Drug uptake in mouse intestine at 50 mg/kg, po in 20% Kolliphor measured at 8 hrs post dose; type: ADME, organism-based; design: dose 50 mg/kg, route oral; conditions: in vivo; outline: as §1
# Lung [36] = test: Drug uptake in mouse lung at 50 mg/kg, po in 20% HP-beta-CD measured at 8 hrs post dose; type: ADME, organism-based; design: dose 50 mg/kg, route oral; conditions: in vivo; outline: as §1
# Cytochrome P450 2C9, sequence (P11712 whole entry): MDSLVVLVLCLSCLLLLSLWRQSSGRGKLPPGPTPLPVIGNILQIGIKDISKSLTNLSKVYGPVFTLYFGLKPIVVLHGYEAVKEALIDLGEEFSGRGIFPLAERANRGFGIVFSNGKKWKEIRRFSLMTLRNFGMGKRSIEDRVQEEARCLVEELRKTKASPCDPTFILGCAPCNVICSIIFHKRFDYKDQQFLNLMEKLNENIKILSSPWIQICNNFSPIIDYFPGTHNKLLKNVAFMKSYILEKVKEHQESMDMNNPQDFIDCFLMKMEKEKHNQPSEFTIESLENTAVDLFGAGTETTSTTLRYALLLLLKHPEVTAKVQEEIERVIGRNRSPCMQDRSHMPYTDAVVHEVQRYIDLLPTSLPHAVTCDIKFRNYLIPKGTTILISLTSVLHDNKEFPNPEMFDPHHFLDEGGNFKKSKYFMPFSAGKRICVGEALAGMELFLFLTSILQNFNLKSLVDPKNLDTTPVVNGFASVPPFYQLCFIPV
# Cytochrome P450 3A4, sequence (P08684 whole entry): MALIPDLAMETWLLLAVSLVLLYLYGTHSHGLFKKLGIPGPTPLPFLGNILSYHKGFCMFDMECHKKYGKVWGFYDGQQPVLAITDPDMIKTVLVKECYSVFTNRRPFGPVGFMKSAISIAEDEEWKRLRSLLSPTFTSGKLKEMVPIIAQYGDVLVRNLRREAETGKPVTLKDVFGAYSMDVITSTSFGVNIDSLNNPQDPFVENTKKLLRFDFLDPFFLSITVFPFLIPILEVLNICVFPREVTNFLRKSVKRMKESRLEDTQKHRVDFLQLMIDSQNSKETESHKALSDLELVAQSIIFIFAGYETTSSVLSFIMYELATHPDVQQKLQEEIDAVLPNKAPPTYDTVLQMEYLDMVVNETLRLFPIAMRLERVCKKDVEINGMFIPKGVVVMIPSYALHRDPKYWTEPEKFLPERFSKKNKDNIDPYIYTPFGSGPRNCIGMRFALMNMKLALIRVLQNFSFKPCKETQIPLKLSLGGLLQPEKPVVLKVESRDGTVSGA
# Cytochrome P450 2D6, sequence (P10635 whole entry): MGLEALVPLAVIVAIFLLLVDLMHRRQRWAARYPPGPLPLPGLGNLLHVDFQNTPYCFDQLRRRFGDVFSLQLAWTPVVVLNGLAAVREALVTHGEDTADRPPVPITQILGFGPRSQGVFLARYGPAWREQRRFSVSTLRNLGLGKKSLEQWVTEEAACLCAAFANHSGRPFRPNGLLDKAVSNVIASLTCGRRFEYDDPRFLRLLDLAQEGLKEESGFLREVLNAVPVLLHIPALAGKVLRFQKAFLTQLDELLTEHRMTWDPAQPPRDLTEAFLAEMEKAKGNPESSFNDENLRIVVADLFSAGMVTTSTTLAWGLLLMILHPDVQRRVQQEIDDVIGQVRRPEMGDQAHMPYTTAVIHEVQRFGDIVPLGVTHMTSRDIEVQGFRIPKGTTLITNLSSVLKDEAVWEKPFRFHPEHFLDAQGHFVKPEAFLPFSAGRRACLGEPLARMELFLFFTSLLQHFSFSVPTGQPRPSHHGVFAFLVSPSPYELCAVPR
# Sterol 14-alpha demethylase, sequence (Q7Z1V1 whole entry): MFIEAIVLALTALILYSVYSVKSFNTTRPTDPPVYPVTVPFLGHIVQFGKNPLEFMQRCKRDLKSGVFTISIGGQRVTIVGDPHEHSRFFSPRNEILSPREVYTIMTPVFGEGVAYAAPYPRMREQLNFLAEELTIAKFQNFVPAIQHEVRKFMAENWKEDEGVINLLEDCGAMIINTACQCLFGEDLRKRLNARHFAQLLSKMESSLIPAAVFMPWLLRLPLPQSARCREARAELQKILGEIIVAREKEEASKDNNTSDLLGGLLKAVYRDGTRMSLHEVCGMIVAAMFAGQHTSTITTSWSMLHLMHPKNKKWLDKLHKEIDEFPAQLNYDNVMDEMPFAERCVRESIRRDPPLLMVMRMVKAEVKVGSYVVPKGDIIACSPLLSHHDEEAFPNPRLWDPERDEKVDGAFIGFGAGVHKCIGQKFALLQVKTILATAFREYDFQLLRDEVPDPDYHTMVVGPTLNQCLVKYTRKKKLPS
smiles,measurement,setting,value
O=C(N[C@H](Cc1c[nH]c2ccccc12)C(=O)Nc1ccncc1)c1ccc(-c2cc(C(F)(F)F)ccc2F)cc1F,Drug uptake,Liver [1],Active
same,Drug uptake,Liver [2],Active
same,half-life,[3],3.76 h
same,pKd,[4],7.92
same,Drug uptake,Heart [5],Active
same,Activity,Mus musculus [6],Non-toxic
same,Drug uptake,Lung [7],Active
same,t1/2,Liver [8],0.817 h
same,inhibition,Trypanosoma cruzi [9],Active
same,Activity,Mus musculus [10],Non-toxic
same,AUClast,Mus musculus [11],4.55 µM·h
same,Activity,Mus musculus [12],Non-toxic
same,t1/2,Liver microsome [13],0.417 h
same,Activity,Mus musculus [14],Non-toxic
same,Drug uptake,[15],Active
same,AUC(0-t),[16],106 µM·h
same,inhibition (INH),Cytochrome P450 2D6,21%
same,inhibition in vivo at 50 mg/kg,Trypanosoma cruzi [17],91.3%
same,inhibition (INH),Cytochrome P450 1A2,-5%
same,Drug uptake,Heart [18],Active
same,Drug uptake,[19],Active
same,inhibition (INH),Cytochrome P450 2C9,90%
same,inhibition,Trypanosoma cruzi [20],Active
same,t1/2,Liver microsome [21],0.3 h
same,Drug uptake,[22],Active
same,CL/F,[23],14.1 mL/min/kg
same,pEC50,Trypanosoma cruzi [24],7.68
same,Cmax,[25],13.6 µM
same,Drug uptake,[26],Active
same,Tmax,[27],2 h
same,inhibition (INH),Cytochrome P450 3A4,27%
same,Activity,Mus musculus [28],Non-toxic
same,inhibition in vivo at 25 mg/kg,Trypanosoma cruzi [29],63.3%
same,half-life,[30],4.87 h
same,Tmax,[31],2.33 h
same,Activity,Mus musculus [32],Non-toxic
same,Cmax,[33],1.02 µM
same,Drug uptake,Intestine [34],Active
same,Activity,C2C12,Non-toxic
same,Drug uptake,Intestine [35],Active
same,Drug uptake,Lung [36],Active

# Source: ChEMBL document CHEMBL3352430, “4-Aminopyridyl-based CYP51 inhibitors as anti-Trypanosoma cruzi drug leads with improved pharmacokinetic profile and in vivo potency” (J Med Chem, 2014)
